Scp-1 inhibitor = inhibitors of human Scp-1 phosphatase; Q9GZU7; Recombinant Scp1, phosphopeptide, malachite green phosphate absorbance; inhibition, % at 20 µM; hit rate 0.88% among 340,000; AID 493091;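 active = inhibition above about 50% at 20 µM, limit read from the data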
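Test system: SCP-1 phosphatase catalytic domain, residues 76-261; measured by: colorimetric phosphate reagent with accelerator and stabiliser, absorbance at 630 nm; timing: enzyme reaction 45 min at room temperature, colour 5 min, stabilisation 30 min; also added: Phosphorylated 17-residue peptide substrate; compound dosing: one concentration, 20 µM, with 1.0% DMSO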
STEP inh = inhibitors of human striatal-enriched phosphatase STEP. inhibition, % at 20 µM. hit rate 0.25% among 360,000. P54829. recombinant STEP, OMFP fluorogenic substrate, fluorescence;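 active = inhibition at 20 µM, scaled per plate between control wells, above about 37%, limit read from the data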
Target sequence (P54829 whole entry, looked up): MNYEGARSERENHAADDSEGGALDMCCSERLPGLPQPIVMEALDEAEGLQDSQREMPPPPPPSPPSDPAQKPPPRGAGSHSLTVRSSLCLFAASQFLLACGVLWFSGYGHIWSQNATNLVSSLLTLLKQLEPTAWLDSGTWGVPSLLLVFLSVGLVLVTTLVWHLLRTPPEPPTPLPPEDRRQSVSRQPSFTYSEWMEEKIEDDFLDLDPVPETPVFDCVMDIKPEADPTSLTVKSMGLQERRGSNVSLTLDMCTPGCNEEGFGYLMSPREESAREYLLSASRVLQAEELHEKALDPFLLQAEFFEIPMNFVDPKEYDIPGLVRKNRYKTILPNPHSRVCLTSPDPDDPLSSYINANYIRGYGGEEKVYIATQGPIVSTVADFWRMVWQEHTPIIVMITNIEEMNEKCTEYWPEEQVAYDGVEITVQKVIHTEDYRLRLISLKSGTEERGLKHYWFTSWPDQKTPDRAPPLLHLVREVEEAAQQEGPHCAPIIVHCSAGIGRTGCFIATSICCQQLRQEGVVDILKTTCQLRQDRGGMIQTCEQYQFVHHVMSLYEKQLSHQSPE
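Assay system: isolated STEP enzyme / Timing: 20 min at room temperature, dark / Doses: 20 µM, 1% DMSO / Technique: fluorescence intensity, excitation 480 nm, emission 540 nm / Reagent: fluorogenic phosphatase substrate OMFP at 25 µM final / Measure: percent inhibition scaled to no-enzyme and uninhibited-enzyme controls, plate-pattern corrected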
LMPTP block = blocks human LMPTP phosphatase; P24666; recombinant LMPTP-A, OMFP fluorogenic substrate, fluorescence intensity; inhibition, % at 20 µM; hit rate 0.22% among 360,000;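 active = compounds that cut the enzyme signal by at least half of the control window in the single-dose screen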
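Buffer or medium: Bis-Tris pH 6.0, DTT, detergent; Assay system: LMPTP-A enzyme; Quantity: 0.625 nM enzyme; Detection: endpoint fluorescence intensity; Times: 50 min dark incubation at room temperature; Controls: substrate-only low control, DMSO enzyme-plus-substrate high control; Doses: single 20 µM dose; Read-out: percent inhibition versus substrate-only and uninhibited controls; Reagent: 400 µM OMFP.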
SUMO1-SIM PPI = SUMO1-SIM interaction modulation; P63165; SUMO1 binding to a labelled peptide, TR-FRET, 1 h; inhibition, % at 20 µM; hit rate 0.33% among 360,000; in the data active = inhibition above about 37%
Target sequence (P63165 whole entry, looked up): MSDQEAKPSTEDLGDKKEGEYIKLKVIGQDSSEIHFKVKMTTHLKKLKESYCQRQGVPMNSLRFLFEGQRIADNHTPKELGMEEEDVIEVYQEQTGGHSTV
DNMT1 inh = DNMT1 (human) enzyme inhibition | inhibition (reported as % activation of signal), % at 10 µM | AID 588458 | P26358 | DNMT1 molecular beacon, Hinp1I cleavage, fluorescence | hit rate 0.83% among 360,000; in the data active = inhibition above about 50%
Scp1 confirm = confirmation of human Scp-1 phosphatase inhibitors; shares compounds with Scp-1 inhibitor; recombinant SCP-1 catalytic domain, phosphate release, malachite green absorbance; inhibition, % at 20 µM; hit rate 61% among 2,500; AID 540281
Scp-1 MG ctr = counter-screen for Scp-1 inhibitors: colorimetric interference. shares compounds with Scp-1 inhibitor. Colorimetric interference counterscreen, malachite green absorbance 630 nm. apparent inhibition (interference), % at 20 µM. 2,500 tested, under 10 active;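 also: compounds added after enzyme reaction finished so only phosphate colour detection is probed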
Scp1 DSF = binds human Scp-1, shifting its melting temperature; shares compounds with Scp-1 inhibitor; Recombinant SCP1, Sypro Orange thermal shift Tm; thermal shift relative to vanadate control, % at 40 µM; hit rate 25% among 1,500; AID 540329;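 active = substances whose mean melting-temperature shift, as a percentage of the reference inhibitor's shift, reaches about 5.3%, limit read from the data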
DNMT1 confirm = DNMT1 inhibition confirmation, single concentration. hit rate 8% among 2,300. inhibition, % at 10 µM. DNMT1 molecular beacon HinP1I cleavage, fluorescence. shares compounds with DNMT1 inh;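 active = average inhibition of at least 30% in the single-concentration confirmation test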
Beacon interf = shows spectral interference in the DNMT1 beacon assay. shares compounds with DNMT1 inh. DNMT1 molecular beacon spectral interference counterscreen, fluorescence 485/520. activation (fluorescence interference), % at 10 µM. hit rate 1% among 2,300. AID 602387;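 active = activation of at least 30% at 10 µM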;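 also: DNMT1 catalytic domain with a HinP1I cleavage step and a FAM/dabcyl DNA beacon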
STEP inh conf = STEP (human) phosphatase inhibition, single concentration confirmation. inhibition, % at 20 µM. hit rate 32% among 520. AID 623866. recombinant STEP, OMFP fluorogenic substrate, fluorescence. shares compounds with STEP inh; call rule not given here
Large screens that a line does not name were inactive (follow-up assays come after a bar, where shown). The list is not random: actives were taken first. Their share in the collection is about 1.8%.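 The calls were made as follows, unless noted: active = inhibition of at least 30% at 20 µM; inactive = the rest.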

O=C1NC[C@H](CCCCN2C[C@H](Cc3ccccc3)N(CC3CCCCC3)C(=O)C2=O)N(CC2CCCCC2)C1=O	none (no result: Scp-1 inhibitor, STEP inh, DNMT1 inh)
CCCN(C(=O)c1cccc(-n2cccc2)c1)c1c(N)n(Cc2ccccc2)c(=O)[nH]c1=O	Scp-1 inhibitor 74.5, DNMT1 inh 80.9 | Scp1 confirm 65.7 | Scp-1 MG ctr inactive | Scp1 DSF inactive | DNMT1 confirm inactive | Beacon interf inactive
CCOC(=O)c1ccc2[nH]c(C)c(C)c2c1	none
COC(=O)CNC(=O)c1c(-c2ccccc2Cl)noc1C	none
N#C/C(=C\c1ccc(OCc2ccc(F)cc2)cc1)C(=O)Nc1cccc(C(=O)O)c1	Scp-1 inhibitor 93, STEP inh 92 | Scp1 confirm 74 | Scp-1 MG ctr inactive | Scp1 DSF inactive | STEP inh conf inactive
Cc1[nH]c2ccccc2c1C(=O)COC(=O)C1CC(=O)N(Cc2ccco2)C1 (configuration not stated)	none
O=C(O)c1ccc(NC(=O)c2ccccc2NC(=O)c2cccc(F)c2)cc1	STEP inh 67.7 | STEP inh conf inactive
C[C@H](CO)N1C[C@H](C)[C@@H](CN(C)C(=O)Nc2ccc(C(F)(F)F)cc2)Oc2ccc(NC(=O)c3ccncc3)cc2C1=O	Scp-1 inhibitor 77, STEP inh 52, LMPTP block 64, DNMT1 inh 92 | Scp1 confirm inactive | Scp-1 MG ctr inactive | DNMT1 confirm inactive | Beacon interf inactive | STEP inh conf inactive
O=Cc1cn(-c2ccccc2)nc1-c1cc2cc(O)ccc2oc1=O	Scp-1 inhibitor 64, STEP inh 60, LMPTP block 55, SUMO1-SIM PPI 44 | Scp1 confirm 53 | Scp-1 MG ctr inactive | Scp1 DSF inactive | STEP inh conf 79
CCN(CC(=O)NCc1cccs1)C(=O)COc1cccc(C(F)(F)F)c1	none
CCC/C(C#Cc1cc(OC)cc(OC)c1)=C1/c2ccccc2C(=O)N1c1ccccc1	none
COc1ccc(Cn2c(-c3ccco3)nc3c(c(=O)c4ccccc4n3C)c2=O)cc1	Scp-1 inhibitor 90.8, STEP inh 79.8, LMPTP block 69.1, SUMO1-SIM PPI 45.0 | Scp1 confirm inactive | Scp-1 MG ctr inactive | STEP inh conf inactive
O=C(N/N=C/c1ccc(Br)cc1)c1ccc(Br)o1	Scp-1 inhibitor 100, STEP inh 47 | Scp1 confirm 82 | Scp-1 MG ctr inactive | Scp1 DSF inactive | STEP inh conf 71
Cc1ccccc1C(=O)N1CCC(C(=O)NC2CCCC2)CC1	none
O=C(Nc1ccc2oc(-c3ccccc3F)nc2c1)c1ccc([N+](=O)[O-])o1	Scp-1 inhibitor 101, STEP inh 99, LMPTP block 90, SUMO1-SIM PPI 98, DNMT1 inh 108 | Scp1 confirm 95 | Scp-1 MG ctr inactive | Scp1 DSF inactive | DNMT1 confirm inactive | Beacon interf inactive | STEP inh conf inactive
O=S(=O)(Nc1nc(SCc2ccc(Cl)cc2)n[nH]1)c1ccccc1	none
NC(=O)CC(c1ccccc1)c1ccc2c(c1)OCO2 (configuration not stated)	none
CCOc1ccc(N=C2NC(=O)S/C2=C\c2ccc(Cl)cc2)cc1	Scp-1 inhibitor 112, STEP inh 51, DNMT1 inh 84 | Scp1 confirm 41 | Scp-1 MG ctr inactive | Scp1 DSF inactive | DNMT1 confirm inactive | Beacon interf inactive | STEP inh conf inactive
Cc1ccc(NC(=O)C2CCN(S(=O)(=O)c3cc([N+](=O)[O-])ccc3Cl)CC2)nc1	none
COc1ccc(OCC(=O)Nc2ccc(N3CCCCC3)cc2)cc1	none
CC(Cc1ccccc1)NC(=O)CCNNC(=O)c1ccncc1 (configuration not stated)	none (no result: Scp-1 inhibitor)
COc1cccc(N2[C@@H](CC(=O)O)c3ccc(/C=C/C(=O)O)cc3S2(=O)=O)c1	Scp-1 inhibitor 70, STEP inh 50, DNMT1 inh 102 | Scp1 confirm 54 | Scp-1 MG ctr inactive | Scp1 DSF inactive | DNMT1 confirm inactive | Beacon interf inactive | STEP inh conf 36
Cc1cc(C(=O)N/N=C/c2ccc(-c3cccc(Cl)c3Cl)o2)n[nH]1	Scp-1 inhibitor 61, STEP inh 61, DNMT1 inh 52 | Scp1 confirm 88 | Scp-1 MG ctr inactive | Scp1 DSF inactive | DNMT1 confirm inactive | Beacon interf inactive | STEP inh conf inactive
COc1cccc(NC(=O)Cc2cn(C)c3ccccc23)c1	STEP inh 50 | STEP inh conf inactive
COc1cc(/C=C(\C#N)C(=O)Nc2cccc(C(=O)O)c2)ccc1OCc1ccc(C)cc1	Scp-1 inhibitor 86, STEP inh 61 | Scp1 confirm 72 | Scp-1 MG ctr inactive | Scp1 DSF inactive | STEP inh conf inactive
CC(=O)Oc1ccc(/C=N\NC(=O)c2cc3c(ccc4ccccc43)o2)cc1	Scp-1 inhibitor 92, STEP inh 90 | Scp1 confirm 69 | Scp-1 MG ctr inactive | Scp1 DSF inactive | STEP inh conf inactive
CCN1CCN(c2nc(C)nc3c2sc(=S)n3C)CC1	STEP inh 93.4 | STEP inh conf inactive
O=C(NNc1ncnc2ccccc12)c1cccc(Cl)c1	Scp-1 inhibitor 100, STEP inh 38 | Scp1 confirm 91 | Scp-1 MG ctr inactive | Scp1 DSF inactive | STEP inh conf inactive
CCSc1ccc(C(=O)NCC(=O)O)cc1	none
O=C(NC1CCCC1)c1ccc2nc[nH]c2c1	none
CCC1(c2ccc(F)cc2)NC(=O)N(CC(=O)NCC(=O)Nc2cccc(C)c2C)C1=O (configuration not stated)	none | Scp1 confirm inactive | Scp-1 MG ctr inactive
CCNc1nc(NCC)nc(NS(=O)(=O)c2ccc(N)cc2)n1	none

Assay outcomes from PubChem.
